Values after ≈ are worked out from the molar mass of the structure shown.

The test system of experiment [1] is Vero. The experiment can be described thus: Inhibitory concentration (reduction in cytopathic effect) against vaccinia virus (vero cell line). The class given is functional, cell-based. As to conditions: Chlorocebus sabaeus. Summed up: (§1)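 Antiviral activity was scored as inhibition of virus cytopathic effect (CPE) in the named host cells. IC50 is the drug concentration giving a 50% reduction in virus CPE.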

Experiment [2] concerns Vero. Kind of experiment: Minimum toxic concentration against vaccinia virus (vero cell line). Format: functional, Chlorocebus sabaeus. Summed up: (§2)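 Host-cell toxicity was measured alongside the antiviral test. MTC is the lowest concentration of test compound giving a 50% reduction in percent survival of viable host cells.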
The test system of experiment [3] is Vero. Kind of experiment: Virus rating against vaccinia virus (vero cell line). Format: functional, Chlorocebus sabaeus. Summed up: (§3)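 The virus rating is computed from CPE-inhibition data by the Huffman and Sidwell method. VR > 1 means definite to moderate activity; VR < 0.5 means no significant activity.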
For experiment [4], the system named is L929. The experiment can be described thus: Minimum toxic concentration against vesicular stomatitis virus (L-929 cell line). Format: functional, Mus musculus. In outline: as §2
Experiment [5] concerns LLC-MK2. Kind of experiment: Virus rating against yellow fever virus (MK2 cell line); Evaluated by plaque reduction assay. Format: functional, cell-based. The settings on record: Cercopithecidae.
Experiment [6] relates to LLC-MK2. Kind of experiment: Minimum toxic concentration against yellow fever virus (MK2 cell line). The class given is functional, Cercopithecidae. In outline:
as §2

Experiment [7] has as its system L929. The experiment can be described thus: Virus rating against vesicular stomatitis virus (L-929 cell line). The class given is functional, Mus musculus. In outline: as §3
Experiment [8] relates to LLC-MK2. The experiment can be described thus: Inhibitory concentration (reduction in cytopathic effect) against yellow fever virus (MK2 cell line). The class given is functional, cell-based, Cercopithecidae. As to conditions: Macaca mulatta. In outline: as §1
For experiment [9], the system named is L929. The experiment can be described thus: Inhibitory concentration (reduction in cytopathic effect) against vesicular stomatitis virus (L-929 cell line). The class given is functional, cell-based. As to conditions: Mus musculus. In outline:
as §1

Experiment [10] has as its system Vero. Kind of experiment: Virus rating against vaccinia virus ( vero cell line). The class given is functional, Chlorocebus sabaeus. In outline:
as §3

For experiment [11], the system named is L929. The experiment can be described thus: Minimum toxic concentration against vaccinia virus (L-929 cell line). Format: functional, Mus musculus. In outline: as §2
Experiment [12] relates to L929. Kind of experiment: Virus rating against vaccinia virus (L-929 cell line). Format: functional, Mus musculus. Summed up: as §3
For experiment [13], the system named is L929. The experiment can be described thus: Inhibitory concentration (reduction in cytopathic effect) against vaccinia virus (L-929 cell line). As to conditions: Mus musculus. The class given is functional, cell-based. In outline: as §1
The test system of experiment [14] is Vesicular stomatitis virus. Kind of experiment: Minimum inhibitory concentration against vesicular stomatitis virus. The class given is functional.
The test system of experiment [15] is Vaccinia virus. Kind of experiment: Minimum inhibitory concentration against vaccinia virus. The class given is functional. The settings on record: Orthopoxvirus vaccinia.

`NC[C@H]1C[C@@H](n2cnc3c(N)nccc32)C(O)[C@H]1O` (stereo partly drawn) registered a 50% inhibitory concentration (IC50) in experiment [1] of 18 µg/mL (≈ 68.4 µM). Besides, the MTC50 in experiment [2] amounted to 320 µg/mL. The compound further registered a VR in [3] of 1.

Take `C[C@H]1C[C@@H](n2cnc3c(N)nccc32)C(O)[C@H]1O` (stereo partly drawn): the MTC50 amounted to 100 µg/mL in experiment [4], 100 µg/mL in experiment [2] and 104 µg/mL in experiment [6]. The IC50 in experiment [1] amounted to 3.1 µg/mL (≈ 12.5 µM); in experiment [8] it was 23 µg/mL (≈ 92.6 µM); in experiment [9], 100 µg/mL (≈ 403 µM). Besides, the VR in experiment [3] is 1.4; in [5], “Evaluated by plaque reduction assay”; in [7], 1.

In experiment [1], `NC(=O)[C@H]1C[C@@H](n2cnc3c(N)nccc32)C(O)[C@H]1O` (stereo partly drawn) had a concentration for half-maximal inhibition (IC50) of 32 µg/mL (≈ 115 µM). In experiment [2], this compound had an MTC50 of 320 µg/mL. Further, the VR in [10] is given as 0.7.

As to `OC[C@H]1C[C@@H](n2cnc3cnccc32)C(O)[C@H]1O` (stereo partly drawn), the MTC50 in experiment [4] stood at 79 µg/mL; in [6], 100 µg/mL; in experiment [11], 249 µg/mL. Further, the figures for the VR result in experiment [5], in [7] and in [12] were “Evaluated by plaque reduction assay”, 0.7 and 1, respectively. The IC50 in experiment [8] stood at 70 µg/mL (≈ 281 µM); in [9], 49 µg/mL (≈ 197 µM); in [13], 7 µg/mL (≈ 28.1 µM).

Regarding `Nc1nccc2c1ncn2[C@@H]1C[C@H](CCl)[C@H](O)C1O` (stereo partly drawn), the MTC50 was determined as 283 µg/mL in experiment [4] and 90 µg/mL in [11]. Moreover, the VR in [7] is 0.4; in [12], 0.6. For the same compound, the IC50 amounted to 88 µg/mL (≈ 311 µM) in [9] and 32 µg/mL (≈ 113 µM) in [13].

On to `Nc1nccc2c1ncn2[C@@H]1C[C@H](CO)[C@H](O)C1O` (stereo partly drawn), for which the MIC in experiment [14] and in experiment [15] was 20 µg/mL (≈ 75.7 µM) throughout.

Regarding `Nc1nccc2c1ncn2[C@@H]1C[C@H](CBr)[C@H](O)C1O` (stereo partly drawn), the MTC50 in [4] and in experiment [2] was 320 µg/mL throughout. For the same compound, the IC50 came to 87 µg/mL (≈ 266 µM) in [1] and 147 µg/mL (≈ 449 µM) in experiment [9]. In addition, the VR in experiment [3] amounted to 0.6; in experiment [7] it was 0.3.

For the origin of these results see ChEMBL document CHEMBL1126742, “Syntheses of 5'-substituted analogues of carbocyclic 3-deazaadenosine as potential antivirals” (J Med Chem, 1993).
